Calls of active or inactive are those of the source. The calls are words filed in the database; no cut-off is given here.
Legend:
NCI-H358 = assay: Antiproliferative activity against human NCI-H358 cells assessed as reduction in cell proliferation measured after 72 hrs by celltiter-glo assay; assay type: functional, cell-based; details: NCI-H358, 72 h
In short: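 Cells in RPMI 1640 with 10% heat-inactivated FBS at 37°C and 5% CO₂ were seeded at 2 to 3 × 10³ per well. […] Growth was read as cellular ATP by CellTiter-Glo.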

SK-OV-3 [1] = assay: Synergistic antiproliferative activity against human SK-OV-3 cells assessed as combination index at ED50 measured after 72 hrs in presence of lapatinib by celltiter-glo assay; assay type: functional
[2] = target: RAC-alpha serine/threonine-protein kinase (Homo sapiens) (UniProt P31749); assay: Inhibition of AKT in human A-431 cells assessed as reduction in AKT phosphorylation at S473 residue at 5 umol/L measured after 5 hrs in presence of erlotinib by Western blot analysis; assay type: cell-based; details: dose 5.0 µmol/L
Chain of RAC-alpha serine/threonine-protein kinase (Homo sapiens) (P31749 whole entry): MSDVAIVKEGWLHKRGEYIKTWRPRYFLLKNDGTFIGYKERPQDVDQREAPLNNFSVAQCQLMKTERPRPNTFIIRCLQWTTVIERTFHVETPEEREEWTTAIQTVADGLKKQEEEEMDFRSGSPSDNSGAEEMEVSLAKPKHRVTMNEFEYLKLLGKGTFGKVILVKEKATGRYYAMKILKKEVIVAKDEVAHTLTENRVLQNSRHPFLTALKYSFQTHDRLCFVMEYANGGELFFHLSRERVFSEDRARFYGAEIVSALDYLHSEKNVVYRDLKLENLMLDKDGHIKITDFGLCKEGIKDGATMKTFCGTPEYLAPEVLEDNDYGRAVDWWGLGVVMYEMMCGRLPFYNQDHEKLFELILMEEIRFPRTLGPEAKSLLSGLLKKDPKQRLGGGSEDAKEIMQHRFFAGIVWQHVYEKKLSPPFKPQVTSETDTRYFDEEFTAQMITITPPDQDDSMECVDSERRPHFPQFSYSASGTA
In short: (§1)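 Cells were lysed in Tris-HCl pH 7.5, 150 mM NaCl, 1% Triton X-100 with protease and phosphatase inhibitors. Lysates were run on SDS-PAGE, transferred to nitrocellulose and probed with phospho-specific antibodies.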

[3] = target: RAC-alpha serine/threonine-protein kinase (Homo sapiens) (UniProt P31749); assay: Inhibition of AKT in human A-431 cells assessed as reduction in S6 phosphorylation at S240/S244 residues at 5 umol/L measured after 5 hrs in presence of erlotinib by Western blot analysis; assay type: cell-based; details: dose 5.0 µmol/L; in short: as §1
Mus musculus = assay: In vivo inhibition of AKT in human NCI-H292 cells xenografted mouse at 120 mg/kg, po administered as single dose measured after 12 hrs by immunoprecipitation assay; assay type: functional, organism-based
SK-BR-3 [4] = assay: Synergistic antiproliferative activity against human SK-BR-3 cells assessed as combination index at ED50 treated 24 hrs prior to lapatinib and measured after 72 hrs by celltiter-glo assay; assay type: functional; details: time 96 hrs
HCC1954 = assay: Synergistic antiproliferative activity against human HCC1954 cells assessed as combination index at ED75 measured after 96 hrs in presence of lapatinib by celltiter-glo assay; assay type: functional
MDA-MB-468 [5] = assay: Synergistic antiproliferative activity against human MDA-MB-468 cells assessed as combination index at ED90 treated 24 hrs prior to lapatinib and measured after 72 hrs by celltiter-glo assay; assay type: functional; details: time 96 hrs
SK-BR-3 [6] = assay: Synergistic antiproliferative activity against human SK-BR-3 cells assessed as combination index at ED90 treated 24 hrs prior to lapatinib and measured after 72 hrs by celltiter-glo assay; assay type: functional; details: time 96 hrs
SK-OV-3 [7] = assay: Synergistic antiproliferative activity against human SK-OV-3 cells assessed as combination index at ED90 treated 24 hrs prior to lapatinib and measured after 72 hrs by celltiter-glo assay; assay type: functional; details: time 96 hrs
[8] = target: RAC-alpha serine/threonine-protein kinase (Homo sapiens) (UniProt P31749); assay: Inhibition of AKT in human HCC70 cells assessed as reduction in S6 phosphorylation at S240/S244 residues at 1 umol/L by Western blot analysis; assay type: cell-based; details: dose 1.0 µmol/L, time 3-24 hrs
In short: (§2)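 HCC70 cells at ~70% confluence were exposed to 10 µmol/L lapatinib, 1 µmol/L MK-2206, or both, for 0, 3, 6, 12 or 24 h. Lysates were prepared in Triton X-100/Tris buffer (pH 7.5) with protease and phosphatase inhibitors. Immunoblots after SDS-PAGE and nitrocellulose transfer were probed for pAkt and pS6.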

[9] = target: RAC-alpha serine/threonine-protein kinase (Homo sapiens) (UniProt P31749); assay: Inhibition of AKT in human HCC70 cells assessed as reduction in S6 phosphorylation at S240/S244 residues at 1 umol/L measured after 3 to 24 hrs in presence of lapatinib by Western blot analysis; assay type: cell-based; details: dose 1.0 µmol/L, time 3-24 hrs; in short: as §2
[10] = Toxicity in human SK-OV-3 cells xenografted CB17/icr SCID mouse assessed as body weight loss at 60 to 120 mg/kg, po administered 3 times per week for 2 weeks starting 2 hrs post lapatinib treatment and measured during compound dosing; assay type: organism-based; details: in vivo, 336 h, dose 60-120 mg/kg
In short: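 SK-OV-3 cells in 50% Matrigel/PBS injected s.c. into flank of female C.B-17/ICR-scid mice; dosing began after 3 wk, randomized at mean tumour 0.13 cm³ (n = 5). Lapatinib 100 mg/kg p.o. in distilled water 5 d/wk for 2 wk; MK-2206 in 30% Captisol p.o. days 0, 2, 4, 7, 9, 11. Body weight and physical signs monitored.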

BT-474 = assay: Synergistic antiproliferative activity against human BT-474 cells assessed as combination index at ED75 measured after 72 hrs in presence of docetaxel by celltiter-glo assay; assay type: functional
In short: (§3)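 Cells grown in RPMI 1640 with 10% heat-inactivated FBS at 37°C, 5% CO₂. Seeded at 2 to 3 × 10³ per well; drugs added 24 h later. […] Viability read as cellular ATP by CellTiter-Glo. CI calculated by Chou–Talalay from median-effect plots at ED50, ED75 and ED90.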

MDA-MB-231 = assay: Synergistic antiproliferative activity against human MDA-MB-231 cells assessed as combination index at ED90 measured after 72 hrs in presence of docetaxel by celltiter-glo assay; assay type: functional; in short: as §3
MDA-MB-468 [11] = assay: Synergistic antiproliferative activity against human MDA-MB-468 cells assessed as combination index at ED90 measured after 72 hrs in presence of docetaxel by celltiter-glo assay; assay type: functional
A2780 [12] = assay: Synergistic antiproliferative activity against human A2780 cells assessed as combination index at ED50 measured after 72 hrs in presence of carboplatin by celltiter-glo assay; assay type: functional
In short: (§4)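 Cells were seeded at 2–3 × 10³ per well in RPMI 1640 with 10% FBS. At 24 h, MK-2206 and the partner drug were added simultaneously at constant concentration ratios spanning each agent's IC₅₀, for 72 h. Growth was read as cellular ATP by CellTiter-Glo. CI was taken from median-effect plots of each agent alone and in combination (Chou–Talalay), at ED₅₀, ED₇₅ and ED₉₀.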

A2780 [13] = assay: Synergistic antiproliferative activity against human A2780 cells assessed as combination index at ED90 measured after 72 hrs in presence of 5-FU by celltiter-glo assay; assay type: functional; in short: as §4
A2780 [14] = assay: Induction of apoptosis in human A2780 cells assessed as increase in caspase-3/7 activity measured after 48 hrs in presence of carboplatin by caspase-glo 3/7 assay; assay type: functional, cell-based; details: dose 0.0625-1 µM
NCI-H1703 = assay: Synergistic antiproliferative activity against human NCI-H1703 cells assessed as combination index at ED25 to ED90 measured after 72 hrs in presence of gemcitabine by celltiter-glo assay; assay type: functional
NCI-H441 = assay: Induction of apoptosis in human NCI-H441 cells assessed as fold induction of capsase-3/7 activity measured after 24 to 48 hrs in presence of gemcitabine by caspase-glo 3/7 assay; assay type: functional; details: time 24-48 hrs
[15] = target: RAC-alpha serine/threonine-protein kinase (Homo sapiens) (UniProt P31749); assay: Inhibition of AKT phosphorylation at S473 residue in human NCI-H661 cells at 3 umol/L measured after 4 to 24 hrs in presence of gemcitabine by MSD assay; details: time 4-24 hrs

Structure (SMILES): Cl.NC1(c2ccc(-c3nc4ccn5c(=O)[nH]nc5c4cc3-c3ccccc3)cc2)CCC1
- IC50 (NCI-H358): 13.5 µM
- CI50 (SK-OV-3 [1]): 0.07
- inhibition [2]: Active
- inhibition [3]: Active
- inhibition (Mus musculus): Active
- CI50 (SK-BR-3 [4]): 0.18
- CI75 (HCC1954): 0.18
- CI90 (MDA-MB-468 [5]): 0.18
- CI90 (SK-BR-3 [6]): 0.18
- CI90 (SK-OV-3 [7]): 0.18
- inhibition [8]: Dose-Dependent Effect
- inhibition [9]: Active
- Activity [10]: Non-Toxic
- CI75 (BT-474): 0.8
- CI90 (MDA-MB-231): 0.7
- CI90 (MDA-MB-468 [11]): 0.9
- CI50 (A2780 [12]): 0.49
- CI90 (A2780 [13]): 0.53
- Activity (A2780 [14]): Dose-Dependent Effect
- CI (NCI-H1703): 0.43
- fold change (FC) (NCI-H441): 2.3
- inhibition [15]: Active

Reference: ChEMBL document CHEMBL5705892, “MK-2206, an allosteric Akt inhibitor, enhances antitumor efficacy by standard chemotherapeutic agents or molecular targeted drugs in vitro and in vivo” (Mol Cancer Ther, 2010)
